Assay results from different studies.
Protocols differ between the studies behind these lines.
CDK4 with cyclin D1: Cyclin-dependent kinase 4, with cyclin D1 (CDK4, Homo sapiens, UniProt P11802)
CDK4 with cyclin D3: Cyclin-dependent kinase 4, with cyclin D3 (CDK4, Homo sapiens, UniProt P11802)
CDK4: Cyclin-dependent kinase 4 (CDK4, Homo sapiens, UniProt P11802)

O=C(Nc1cnn(-c2csc(C(=O)NC3COC3)c2)c1)Nc1ccccc1Cl
remaining activity (CDK4 with cyclin D1; enzyme activity, inhibitor; 5 µM): 92.2%

O=C1Nc2ccc(Cl)cc2C1=Cc1cc(Cl)c(O)c(Cl)c1
remaining signal (CDK4 with cyclin D1; cell-free assay; 0.5 µM): 94.7%

C[C@H]1CCN(c2nccc(-c3cnn4ncccc34)n2)C1
remaining binding (CDK4 with cyclin D3; binding; 1 µM): 62%

Nc1nc(Nc2ccc(S(N)(=O)=O)cc2)sc1C(=O)c1ccccc1[N+](=O)[O-]
inhibition (CDK4; enzyme activity, inhibitor; 0.1 µM): 87%

Cc1c(NC(=O)c2cc(C(N)=O)nc3cc(F)ccc23)c(C(F)(F)F)nn1Cc1ccc(C#N)cc1
remaining binding (CDK4 with cyclin D3; cell-free assay, competition with immobilised ligand; 1 µM): 81%

COc1ccc(C(=O)[C@H]2Cc3c(cc([N+](=O)[O-])cc3[N+](=O)[O-])[C@@H](O)[C@@]23C(=O)Nc2ccccc23)cc1
inhibition (CDK4; cell-free assay, inhibitor, TR-FRET; 1 µM): 39.3%

CSc1cccnc1N1CCN(Cc2nc3ccccc3[nH]2)CC1
remaining binding (CDK4 with cyclin D3; cell-free assay, competition with immobilised ligand; 1 µM): 82%

N[C@H]1CCN(c2nccc(-c3cnn4ncccc34)n2)C1
remaining binding (CDK4 with cyclin D1; binding; 1 µM): 100%

CS(=O)(=O)c1cc(C2(NC(=O)c3cncc4c3cnn4-c3ccc(F)cc3)CC2)ccn1
remaining binding (CDK4 with cyclin D3; cell-free assay, competition with immobilised ligand; 1 µM): 100%

CS(=O)(=O)CCNCc1ccc(-c2ccc3ncnc(Nc4ccc(OCc5cccc(F)c5)c(Cl)c4)c3c2)o1
remaining signal (CDK4 with cyclin D3; cell-free assay; 0.5 µM): 104%

O=C(c1ccccc1F)[C@H]1Cc2c(cc([N+](=O)[O-])cc2[N+](=O)[O-])[C@@H](O)[C@@]12C(=O)Nc1ccccc12
inhibition (CDK4; cell-free assay, inhibitor, TR-FRET; 1 µM): 38.9%

COc1ccc(OC)c2c(=S)c3ccccc3[nH]c12
remaining signal (CDK4 with cyclin D1; cell-free assay; 0.5 µM): 93.5%

CC(C)(C)c1nc2c(s1)c1nc(N)ncc1c1ccc(NS(=O)(=O)c3c(F)cccc3F)c(F)c12
remaining activity (CDK4 with cyclin D1; enzyme activity, inhibitor, radiometric; 1 µM): 88%

COc1cc2c(cc1OC)-c1[nH]nc(Nc3cccc(F)c3)c1C2
remaining signal (CDK4 with cyclin D3; cell-free assay; 0.5 µM): 95.4%

CO[C@@H](C)c1c(Nc2ccc([C@@H](N(C)C(=O)C3CCS(=O)(=O)CC3)C(F)(F)F)cc2)cnc2cc(Cl)nn12
remaining binding (CDK4; cell-free assay, competition with immobilised ligand; 1 µM): 100%

CC1CCCN1c1nccc(-c2cnn3ncccc23)n1 (centres unmarked)
remaining binding (CDK4; binding; 1 µM): 100%

CNC(=O)c1ccc(Nc2ncc(C(F)(F)F)c(NCc3nccnc3N(C)S(C)(=O)=O)n2)cc1
remaining binding (CDK4 with cyclin D1; cell-free assay, competition with immobilised ligand; 0.1 µM): 100%

Nc1ncnc2occ(-c3ccc(NC(=O)Nc4cc(C(F)(F)F)ccc4F)cc3)c12
remaining signal (CDK4; cell-free assay, inhibitor; 20 µM): 29%

O=C(c1ccc(F)cc1)[C@H]1Cc2c(cc([N+](=O)[O-])cc2[N+](=O)[O-])[C@H](O)[C@]12C(=O)Nc1ccccc12
inhibition (CDK4; cell-free assay, inhibitor, TR-FRET; 1 µM): 23.2%

O=C(Nc1cccnn1)N1CC(C/C=C/c2cncc(Oc3ccc(C(F)(F)F)cn3)n2)C1
remaining binding (CDK4 with cyclin D1; cell-free assay, competition with immobilised ligand; 1 µM): 75%
